Measured values of several laboratories.
Protocols differ between the studies behind these lines.
Target: Tyrosine-protein kinase Lyn (LYN, Homo sapiens, UniProt P07948)

Structure (SMILES) | observed | mode | method | tested at | quantity | value
N#CC1(c2ccccn2)CCN(Cc2cc(C(=O)O)c(=O)n3ccccc23)CC1 | cell-free assay |  | competition with immobilised ligand | 1 µM | remaining binding | 100%
Cc1ncc(C)n2nc(/C=C/c3nc(N4CCCC4)cc(N4CCOCC4)n3)nc12 | enzyme activity | inhibitor |  | 10 µM | inhibition | -13%
Cn1cncc1[C@](O)(COc1ccc(C#N)cc1-c1ccc(OC(F)(F)F)cc1)c1ccc(C#N)cc1 | cell-free assay |  | competition with immobilised ligand | 1 µM | remaining binding | 90%
Cn1cc(-c2cc(F)cc(N3CCn4c(cc5c4CCCC5)C3=O)c2CO)cc(Nc2ccc(N3CCN(C4COC4)CC3)cn2)c1=O | enzyme activity | inhibitor |  | 0.1 µM | inhibition | 12%
COc1ncccc1-c1cnn2ccc(N3CCN(C(=O)OC(C)C)CC3)nc12 | binding |  | competition with immobilised ligand | 1 µM | remaining binding | 79%
CC(C)(C)c1cc(C=C(C#N)C#N)cc(Br)c1O | enzyme activity | inhibitor |  | 0.5 µM | remaining activity | 74.1%
Cc1nn(C)cc1-c1nc2c(N3CCN(Cc4ccc(Cl)cc4)CC3)c(Cl)cnc2[nH]1 | binding |  | competition with immobilised ligand | 1 µM | remaining binding | 86%
O=c1[nH]c2ccccc2n1C1CCN(Cc2ccc(-c3[nH]c4cc5ncnc5cc4nc3-c3ccccc3)cc2)CC1 | enzyme activity |  |  | 0.5 µM | remaining activity | 102%
O=C(Nc1cccnn1)N1CCN([C@@H]2CCOc3cc(C(F)(F)F)ccc32)CC1 | enzyme activity | inhibitor |  | 20 µM | inhibition | -4%
